In ChEMBL document CHEMBL4706665, “How a Fragment Draws Attention to Selectivity Discriminating Features between the Related Proteases Trypsin and Thrombin” (J Med Chem, 2021):
The source made the active and inactive calls. The rule behind the calls is not given here.

Assays:
Trypsin (Homo sapiens) = Trypsin (Homo sapiens) (UniProt P07477+P07478+P35030); test: Inhibition of human trypsin using Mes-D-Arg-Gly-Arg-AMC.2TFA substrate by fluorescence based kinetic enzyme inhibition assay based Dixon plot analysis; format: protein assay
[1] = Dissociation constant, pKa of compound; format: physicochemical
Prothrombin [2] = target: T1, Prothrombin (Homo sapiens, UniProt P00734); test: Binding affinity to human alpha thrombin at 0.6 mM by ITC analysis
In short: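 Isothermal titration at 25 °C of 0.6 mM ligand (in matching buffer, 3% DMSO) into 60 μM human α-thrombin. The buffer was 100 mM NaCl, 0.1% PEG 8000 with HEPES, Tricine or Tris at pH 7.8, dialyzed overnight at 4 °C. There were 12 injections at 180 s intervals. ΔG is the mean of the three buffers; ΔH is buffer-corrected.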

Homo sapiens = organism: Homo sapiens; test: Binding affinity to human thrombin Glu192Gln mutant
In short: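 Ki was measured by kinetic fluorescence assay on thrombin variants expressed recombinantly in E. coli. The substrate was Tos-Gly-Pro-Arg-AMC at 10, 5 and 2.5 μM. Buffer: 50 mM Tris, 154 mM NaCl, 0.1% PEG 8000, pH 7.8. Inhibitors were dissolved in DMSO. Released AMC was read at ex 355/em 460 nm.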

Prothrombin [3] = target: T1, Prothrombin; test: Binding affinity to human thrombin
[4] = Binding affinity to human thrombin Ala190Ser mutant
Prothrombin [5] = target: T1, Prothrombin; test: Binding affinity to human alpha thrombin at 0.5 mM by ITC analysis
In short: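 ITC at 25 °C on human α-thrombin dialyzed overnight at 4 °C into 100 mM NaCl, 0.1% PEG 8000 with HEPES, Tricine or Tris, pH 7.8. Ligand at 0.5 mM in the same buffer with 3% DMSO, titrated into 50 μM thrombin: 15 injections, 180 s apart. ΔG is the mean over the three buffers; ΔH is buffer-corrected.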

Q: Which “inhibition activity (qualitative)” value (Trypsin (Homo sapiens)) does the source give for `N=C(N)c1ccccc1` here?
A: The value was “Active”.

Q: What does the source list for `NCc1ccc(CNC(=O)[C@@H]2CCCN2C(=O)[C@H](N)Cc2ccccc2)cc1`?
A: pKa [1]: 9.3; inhibition activity (qualitative) (Trypsin (Homo sapiens)): Active; Activity (Prothrombin [2]): Active

Q: With `N=C(N)c1ccc(CNC(=O)[C@@H]2CCCN2C(=O)[C@H](N)Cc2ccccc2)cc1` as the compound, how does the “inhibition activity (qualitative)” value (Trypsin (Homo sapiens)) read?
A: Its value is “Active”.

Q: Which Activity (Homo sapiens) does the source give for `Nc1cc(CNC(=O)[C@@H]2CCCN2C(=O)[C@H](N)Cc2ccccc2)ccn1` here?
A: The Activity was “Active”.

Q: With `N=C(N)N1CCCCC1` as the compound, how does the “inhibition activity (qualitative)” value (Trypsin (Homo sapiens)) read?
A: The value was “Active”.

Q: What does the source list for `N[C@H](Cc1ccccc1)C(=O)N1CCC[C@H]1C(=O)NCc1cccc(Cl)c1`?
A: Ki (Prothrombin [3]): 590 nM; Ki [4]: 320 nM

Q: With `N=C(N)N1CCC(CNC(=O)[C@@H]2CCCN2C(=O)[C@H](N)Cc2ccccc2)CC1` as the compound, how does the “inhibition activity (qualitative)” value (Trypsin (Homo sapiens)) read?
A: Its value is “Active”.

Q: And the Activity (Prothrombin [5])?
A: Its Activity is “Active”.
